Source: PubChem BioAssay (several laboratories)
Most compounds without a hit are left out; they make up all but 2.2% or so of the library.
Hck Nef HTS: inhibitors of Nef-activated human Hck kinase, primary screen, biochemical, Z-Lyte FRET, 384-well, Hck-YEEI | Tyrosine-protein kinase HCK (Homo sapiens), P08631 | Recombinant Hck-YEEI plus Nef, Z-Lyte FRET kinase assay | inhibition, % at 20 µM | actives 0.68% (n = 220,000);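 active = Hck-Nef kinase inhibition above about 50%, limit read from the data; inactive = inhibition below that limit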;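 also: 0% = DMSO with Hck plus Nef and 100% = Hck alone without Nef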
Target sequence (P08631 whole entry, looked up): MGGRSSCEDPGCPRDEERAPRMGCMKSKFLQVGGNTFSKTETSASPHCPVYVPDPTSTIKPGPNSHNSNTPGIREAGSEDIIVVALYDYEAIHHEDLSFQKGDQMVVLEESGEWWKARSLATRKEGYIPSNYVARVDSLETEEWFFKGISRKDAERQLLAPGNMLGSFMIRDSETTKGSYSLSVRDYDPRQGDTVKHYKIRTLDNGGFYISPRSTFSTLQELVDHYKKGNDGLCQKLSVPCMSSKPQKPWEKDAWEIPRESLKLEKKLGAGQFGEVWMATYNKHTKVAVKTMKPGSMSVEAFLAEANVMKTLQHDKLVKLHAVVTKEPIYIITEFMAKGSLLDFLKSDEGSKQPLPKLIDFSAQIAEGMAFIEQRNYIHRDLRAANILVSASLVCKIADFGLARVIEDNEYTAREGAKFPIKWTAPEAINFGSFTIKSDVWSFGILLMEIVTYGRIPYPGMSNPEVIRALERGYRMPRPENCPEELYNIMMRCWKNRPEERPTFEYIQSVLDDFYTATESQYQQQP
p97 inhibitor: inhibitors of human p97 ATPase, primary screen, biochemical | Transitional endoplasmic reticulum ATPase (Homo sapiens), P55072 | recombinant p97 ATPase, Kinase-Glo ATP luminescence, 3 h | inhibition, % at 8 µM | actives 0.42% (n = 220,000); in the data active = inhibition above about 15%;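 also: 0% = DMSO vehicle and 100% = wells lacking enzyme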
Biofilm kill mix: clotrimazole potentiators killing C. albicans biofilm, primary screen, 4-compound mixtures | C. albicans biofilm persisters + clotrimazole, fluorescence viability; primary screen in compound mixtures of four per well | inhibition, % at 7.6 µM | actives 0.02% (n = 120,000) | AID 1242, 2008;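 active = inhibition above 30.3% in the primary screen of four-compound pools, then above 30% when the compound was retested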;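 also: compounds exposed to preformed 24 h biofilms for 48 h; 0% = untreated biofilm control and 100% = clotrimazole plus chlorhexidine kill blank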
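System: C. albicans CAF4-2 wild-type biofilms; Medium: RPMI/MOPS medium, pH 7.0; Reagent: Clotrimazole, 50 µg/mL; Times: biofilm formation 24 h, compound exposure 48 h, 37 °C; Detection: 2-h Alamar Blue fluorescence, 535/590 nm excitation/emission; Evaluation: percent inhibition of biofilm viability.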
eIF4E-4G inh: eIF4E–eIF4G protein interaction inhibitors, primary screen, biochemical, uHTS, TR-FRET, eIF4GI fragment; inhibition, % at 21.7 µM; Eukaryotic translation initiation factor 4E (Mus musculus) + Eukaryotic translation …; actives 0.37% (n = 220,000); TR-FRET eIF4E-eIF4GI(517-606) binding, 2 h;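 active = inhibition above about 30%, limit read from the data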;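 also: 0% = full FRET control wells and 100% = background wells lacking eIF4GI fragment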
PERK inh: block of dimerizer-induced PERK translation repression, primary screen, PERK inhibitor project, CHO PERK-DD cells, SEAP luminescence, HTS | Eukaryotic translation initiation factor 2-alpha kinase 3 (Homo sapiens), Q9NZJ5 | CHO PERK-DD fusion, SEAP luminescence translation reporter | inhibition, % at 5.6 µM | actives 0.17% (n = 220,000) | AID 1416, 2008;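 active = inhibition above the mean inhibition of all tested compounds plus 3 SD, set separately per screening campaign, cut at about 2.9% in these data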;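 also: PERK kinase domain activated by AP20187 dimerizer at 100 nM; 0% = DMSO with dimerizer and 100% = rapamycin at 8.4 µM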
14-3-3 Bad PPI: inhibitors of 14-3-3 zeta/Bad binding, primary screen, biochemical, TR-FRET, bovine 14-3-3 zeta; TR-FRET 14-3-3zeta/Dy647-pBad peptide displacement, 1 h; inhibition, % at 21.7 µM; actives 0.71% (n = 220,000); AID 781, 2007;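 active = inhibition above about 70%, limit read from the data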;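 also: 0% = full 14-3-3 plus peptide FRET controls and 100% = background without 14-3-3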
* = called active by the depositor; / = not tested or not shown; [ ] = another dose, or the depositor's remark.

SMILES	Hck Nef HTS	p97 inhibitor	Biofilm kill mix	eIF4E-4G inh	PERK inh	14-3-3 Bad PPI
CCn1c(O)c(C#N)c(C)cc1=O	6	8	12	0	2	-16
O=C(N/N=C\c1ccc(F)cc1)c1csnn1	1	/	/	11	/	89*
CCN1CC(=O)Nc2cc(S(=O)(=O)N3CCOCC3)ccc21	22	0	4	3	3.7*	-14
Cc1ccc(OCC(=O)Nc2ccc(N3CCCC3)cc2)cc1C	11	3	/	-17	0	74*[fluorescence artefact?]
Cc1ccc(/C=C2\SC(=S)N(c3cccnc3)C2=O)o1	16	7	21	2	1	9
Cc1ccccc1C(=O)NNC(=O)CCC(=O)Nc1cccc(Cl)c1C	2	-7	11	-1	0	0
CSc1nnc2c3cc(C)ccc3n(Cc3ccccc3)c2n1	11	-2	/	0	0	88*[fluorescence artefact?]
CCC(C)N1CCN(C(=O)c2cccs2)CC1 (stereo not drawn)	5	1	13	0	1	70*
O=C(O)CCCN=CC1=C(O)CNC1=O	22	6	15	-1	0	-5
Cc1ccc(O)c(-c2cc(-c3ccccc3[N+](=O)[O-])[nH]n2)c1	12	-2	12	-4	1	-7
Cc1ccc(S(=O)(=O)CCN2CCC(n3cccc3)CC2)cc1	36	6	4	6	1	-7
N=C1C(c2nc3ccccc3s2)=C(O)CN1c1ccccc1	-11	3	15	3	0	-7
Cc1csc(SCC(=O)Nc2ccc3c(c2)OCCO3)n1	-12	-3	33	5	0	7
Cc1cc(C)c2oc(C(=O)N(Cc3ccccc3)C3CCS(=O)(=O)C3)cc(=O)c2c1 (stereo not drawn)	26	1	18	-2	1	-4
N#Cc1c2c(c(-c3ccccc3Cl)[nH]c1=S)CCCC2	-20	5	3	1	1	-17
CCOc1ccccc1OCCCCCc1c(C)n[nH]c1C	-1	-10	/	47*	0	33
CC(C)NC(=S)Nc1c(N)[nH]c(=O)[nH]c1=O	11	5	9	-4	2	-3
CCCCC(=O)N(c1ccc(C)c(C)c1)C1C=CS(=O)(=O)C1 (stereo not drawn)	0	-3	/	8	0	93*
CCOC(=O)CSc1nnc(CSc2nc(C)cc(C)n2)n1Cc1ccco1	0	-4	/	136*[fluorescence artefact?]	0	11
COc1cccc2c1NC(C(=O)O)C1CC=CC21 (stereo not drawn)	16	7	13	48*[fluorescence artefact?]	1	42
Cc1noc(C)c1C(=O)N1CCC(C(=O)c2ccc(F)cc2F)CC1	2	11	18	-3	0	-11
CCC(=O)NNC(=O)CCC(=O)Nc1cccc(Cl)c1C	-25	4	-3	5	3.0*	-4
O=C1Nc2ccccc2C(=O)C1(Cl)Cc1ccccc1 (stereo not drawn)	-4	-7	/	38*	0	28
CC1(C)Cc2nc3scc(NC(=O)c4ccccc4)c3cc2CO1	15	-2	13	-5	-2	-6
COc1ccc(OC)c(NS(=O)(=O)Cc2ccccc2)c1	6	4	/	14	0	87*[fluorescence artefact?]
SMILES	Hck Nef HTS	p97 inhibitor	Biofilm kill mix	eIF4E-4G inh	PERK inh	14-3-3 Bad PPI
N=C1/C(=C\c2ccc(SCc3ccccc3)o2)C(=O)N=C2SC=NN12	32	7	9	-4	0	-8
CC(C)(C)N1CCC1CN (stereo not drawn)	15	3	10	0	4.5*	1
CCc1nnc(NC(=O)CSc2nnc(-c3cc4ccccc4cc3O)n2CC)s1	-1	0	/	-1	0	9
O=C(OCC(=O)N1CCN(C(=O)c2ccco2)CC1)c1cccc(S(=O)(=O)N2CCc3ccccc32)c1	24	2	6	1	0	3
O=C(O)c1cc(-c2ccccc2)n(-c2ccccc2C(=O)O)n1	1	1	/	42*	1	11
O=C(Nc1ccc(F)cc1F)c1cc(-c2ccco2)on1	2	0	/	-11	1	-4
Cc1cc2oc(C(=O)Nc3ccc(S(=O)(=O)Nc4nccs4)cc3)cc(=O)c2cc1Cl	9	6	-5	2	1	34
COc1cccc2sc(Nc3nc4ccc(NC(C)=O)cc4s3)nc12	-1	2	13	6	-1	80*[fluorescence artefact?]
S=C1N(c2ccccc2)CN(CCN2CCOCC2)CN1c1ccccc1	0	-2	20	39*	1	-8
Cc1ccc(-c2sc(-c3cccnc3)nc2CC(=O)O)cc1	4	0	21	0	2	75*
CCS(=O)(=O)N1CCN(C(C)CCc2ccccc2)CC1 (stereo not drawn)	2	-3	/	15	0	70*
O=C(NCc1cccnc1)c1cn(-c2ccccc2)nc1-c1ccccc1	-3	1	20	3	1	-7
Cc1ccc(-n2sc3ccccc3c2=O)cc1	-4	0	19	45*	0	41
O=c1c(C=Nc2cccc(C(F)(F)F)c2)c[nH]n1-c1cccc(Cl)n1	16	4	/	-26	4.3*	10
COc1ccc(-c2nc3ccccc3s2)cc1O	5	-2	/	-2	0	-14
Nc1nc(SCc2ccc(Cl)cc2Cl)nc2nc3c(cc12)CCCC3	6	5	-8	21	3	66
CC(Sc1nc(-c2ccco2)nc2c1c(=O)n(C)c(=O)n2C)C(=O)O (stereo not drawn)	2	2	18	0	-1	-7
CCCCCC(=O)NC(NC(=S)N1CCOCC1)C(Cl)(Cl)Cl (stereo not drawn)	11	2	8	-4	0	-14
CSC(=Nc1ccccc1)Nc1ccccc1	7	10	31	0	2.9*	0
Cc1ccc(-n2c(O)c(C=NC3CCS(=O)(=O)C3)c3ccccc3c2=O)cc1C (stereo not drawn)	0	5	/	-3	-2	-7
CCOC(=O)c1cc(-c2ccc(OC)cc2)nn1-c1ccccc1C(=O)O	12	9	16	34*	-1	2
Cc1ccc(OCC(=O)NNC(=O)c2cccnc2)cc1C	25	6	21	1	1	-2
CCOc1cc(/C=N/NC(=O)c2ccncc2)ccc1OS(C)(=O)=O	5	3	4	6	0	-6
